ChEMBL document CHEMBL1123911, “Dopamine agonists: effects of charged and uncharged analogues of dopamine” (1987)

Experiments:
Rattus norvegicus [1] = species on record: Rattus norvegicus; test: Ability to inhibit the K+-induced release of [3H]acetylcholine in normal striatal slices at 30 uM; format: functional; parameters: scale not given: the % may be the effect or the level left
Procedure, shortened: (§1)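 Striatal slices in Krebs–Ringer bicarbonate with 0.6 mM ascorbic acid, 0.03 mM Na2EDTA and 11 mM glucose, gassed 95% O2/5% CO2, labelled 20 min with [3H]choline, then superfused at 0.5 mL/min. At 55 min, 12.5 mM K+ (Na+ lowered equimolarly) was applied for 10 min, with drug present from 10 min before. Scintillation counting gave fractional tritium release above spontaneous outflow, expressed as % of drug-free control.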

Rattus norvegicus [2] = species on record: Rattus norvegicus; test: Ability to inhibit the K+-induced release of [3H]Acetylcholine in dopamine depleted striatal slices at 30 uM; format: functional; parameters: scale not given: the % may be the effect or the level left; procedure, shortened: as §1
Rattus norvegicus [3] = species on record: Rattus norvegicus; test: Ability to inhibit the K+-induced release of [3H]acetylcholine in normal striatal slices at 1 uM; format: functional; parameters: scale not given: the % may be the effect or the level left
Procedure, shortened: (§2)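 Striatal slices in Krebs–Ringer bicarbonate with 0.6 mM ascorbic acid, 0.03 mM Na₂EDTA and 11 mM glucose, gassed with 95% O₂/5% CO₂. Slices were labelled 20 min with [³H]choline, then superfused at 0.5 mL/min. Drug was added 10 min before and during 12.5 mM K⁺ (Na⁺-compensated) for 10 min. K⁺-evoked fractional tritium release above baseline is given as % of drug-free control, ±SEM.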

Rattus norvegicus [4] = species on record: Rattus norvegicus; test: Inhibition of stimulation of [3H]- acetylcholine release in rat striatal tissue; format: functional, Striatum; procedure, shortened: as §1
Rattus norvegicus [5] = species on record: Rattus norvegicus; test: Ability to inhibit the K+-induced release of [3H]acetylcholine in normal striatal slices at 0.1 uM; format: functional; parameters: scale not given: the % may be the effect or the level left; procedure, shortened: as §2
Rattus norvegicus [6] = species on record: Rattus norvegicus; test: Ability to inhibit the K+-induced release of [3H]acetylcholine in dopamine depleted striatal slices at 0.1 uM; format: functional; parameters: scale not given: the % may be the effect or the level left; procedure, shortened: as §2
Rattus norvegicus [7] = species on record: Rattus norvegicus; test: Ability to inhibit the K+-induced release of [3H]Acetylcholine in normal striatal slices at 60 uM; format: functional; parameters: scale not given: the % may be the effect or the level left; procedure, shortened: as §2

SMILES	Control (Rattus norvegicus [1]) [%]	Control (Rattus norvegicus [2]) [%]	also measured
C[S+](C)CC(O)c1ccc(O)c(O)c1.[I-] (stereo not given)	113	–	–
C[Se]CCc1ccc(O)c(O)c1	95	–	–
C[Se+](C)CCc1ccc(O)c(O)c1.[I-]	57	47	–
C[S+](C)CCc1ccc(O)c(O)c1.[I-]	50	61	–
CS(=O)(=O)CCc1ccc(O)c(O)c1	122	–	–
C[N+]1(C)CCc2cccc3c2[C@H]1Cc1ccc(O)c(O)c1-3	–	–	Control (Rattus norvegicus [3]): 59%
CSCCc1ccc(O)c(O)c1	82	100	Inhibition (Rattus norvegicus [4]): 18%
C[S+]([O-])CCc1ccc(O)c(O)c1 (stereo not given)	101	–	–
C[N+](C)(C)CCc1ccc(O)c(O)c1.[I-]	52	53	–
CN1CCc2cccc3c2[C@H]1Cc1ccc(O)c(O)c1-3 [APOMORPHINE]	–	–	Control (Rattus norvegicus [5]): 60%; Control (Rattus norvegicus [6]): 56%
NCCc1ccc(O)c(O)c1 [DOPAMINE]	40	–	Control (Rattus norvegicus [3]): 70%
NC[C@H](O)c1ccc(O)c(O)c1 [NOREPINEPHRINE]	101	–	Control (Rattus norvegicus [7]): 85%
